Data as given in ChEMBL document CHEMBL1142550, “Thiopyrano[2,3-e]indol-2-ones: angelicin heteroanalogues with potent photoantiproliferative activity” (Bioorg Med Chem, 2008).
pIC50: −log10 of the molar value. Active and inactive are the calls of the source. The rule behind the calls is not given here.

Legend:
Jurkat [1] = assay: Photocytotoxicity against human JURKAT cells treated 30 mins before 2.5 J/cm'2 UVA irradiation measured after 72 hrs by MTT assay; format: functional, cell-based; settings: light or radiation study
HT-1080 [2] = assay: Photocytotoxicity against human HT1080 cells treated 30 mins before 3.75 J/cm'2 UVA irradiation measured after 72 hrs by MTT assay; format: functional, cell-based; settings: HT-1080, light or radiation study
[3] = Photocytotoxicity against human NCTC 2544 cells treated 30 mins before 2.5 J/cm'2 UVA irradiation measured after 72 hrs by MTT assay; format: functional, cell-based; settings: NCTC-2544, light or radiation study
[4] = Photocytotoxicity against human NCTC 2544 cells treated 30 mins before 3.75 J/cm'2 UVA irradiation measured after 72 hrs by MTT assay; format: functional, cell-based; settings: NCTC-2544, light or radiation study
HL-60 = assay: Photocytotoxicity against human HL-60 cells treated 30 mins before 2.5 J/cm'2 UVA irradiation measured after 72 hrs by MTT assay; format: functional, cell-based; settings: HL-60, light or radiation study
Jurkat [5] = assay: Photocytotoxicity against human JURKAT cells treated 30 mins before 3.75 J/cm'2 UVA irradiation measured after 72 hrs by MTT assay; format: functional, cell-based; settings: light or radiation study
HT-1080 [6] = assay: Photocytotoxicity against human HT1080 cells treated 30 mins before 2.5 J/cm'2 UVA irradiation measured after 72 hrs by MTT assay; format: functional, cell-based; settings: HT-1080, light or radiation study
LoVo [7] = assay: Photocytotoxicity against human LoVo cells treated 30 mins before 2.5 J/cm'2 UVA irradiation measured after 72 hrs by MTT assay; format: functional, cell-based; settings: light or radiation study
Escherichia coli [8] = assay: Induction of DNA photodamage of Escherichia coli pBR322 exposed to 3.5 J/cm'2 UVA irradiation
Summary of the method: (§1)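 pBR322 supercoiled plasmid (100 ng) in 10 mM phosphate buffer pH 7.2 irradiated with UVA (365 nm, 4.0 mW cm⁻²; 3.5 J cm⁻²) at [DNA]/[drug] ratios 1, 2 and 4. Aliquots were then incubated at 37 °C with Fpg or Endo III. Scavenger runs used drug ratio 1 with mannitol 10 mM, GSH 1 mM or NaN₃ 10 mM. Samples were run on 1% agarose in TAE, 70 V, 4 h. Read-out was % form II by densitometry, mean ± SEM of three independent experiments.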

Escherichia coli [9] = assay: Induction of DNA photodamage of Escherichia coli pBR322 exposed to 3.5 J/cm'2 UVA irradiation in presence of formamidopyrimidine DNA glycosylase; summary of the method: as §1
Escherichia coli [10] = assay: Induction of DNA photodamage of Escherichia coli pBR322 exposed to 3.5 J/cm'2 UVA irradiation in presence of endonuclease 3; summary of the method: as §1
Escherichia coli [11] = assay: Induction of DNA photodamage of Escherichia coli pBR322 exposed to 3.5 J/cm'2 UVA irradiation in presence of mannitol; summary of the method: as §1
Escherichia coli [12] = assay: Induction of DNA photodamage of Escherichia coli pBR322 exposed to 3.5 J/cm'2 UVA irradiation in presence of sodium azide; summary of the method: as §1
Escherichia coli [13] = assay: Induction of DNA photodamage of Escherichia coli pBR322 exposed to 3.5 J/cm'2 UVA irradiation in presence of reduced glutathione; summary of the method: as §1
LoVo [14] = assay: Photocytotoxicity against human LoVo cells at 1.25 uM treated 30 mins before 2.5 J/cm'2 UVA irradiation measured after 72 hrs by MTT assay in presence of reduced glutathione; format: functional, cell-based
Summary of the method: (§2)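 LoVo cells were seeded at 5×10³ per well in Ham's F12/10% FCS. Drug 1.25 μM was given with an additive: BHA 10⁻⁵ M, DMTU 1 mM, GSH 1 mM or NaN₃ 10 mM. After 30 min in HBSS at 37 °C, cells received UVA 2.5 J cm⁻², and MTT viability was read 72 h later.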

LoVo [15] = assay: Photocytotoxicity against human LoVo cells at 1.25 uM treated 30 mins before 2.5 J/cm'2 UVA irradiation measured after 72 hrs by MTT assay in presence of 2,6-di-t-butylhydroxyanisole; format: functional, cell-based; summary of the method: as §2
LoVo [16] = assay: Photocytotoxicity against human LoVo cells at 1.25 uM treated 30 mins before 2.5 J/cm'2 UVA irradiation measured after 72 hrs by MTT assay in presence of N-N'-dimethylthiourea; format: functional, cell-based; summary of the method: as §2
LoVo [17] = assay: Photocytotoxicity against human LoVo cells at 1.25 uM treated 30 mins before 2.5 J/cm'2 UVA irradiation measured after 72 hrs by MTT assay in presence of sodium azide; format: functional, cell-based; summary of the method: as §2
Jurkat [18] = assay: Induction of apoptosis in human JURKAT cells assessed as annexin V positive cells treated 30 mins before 2.5 J/cm'2 UVA irradiation measured after 24 hrs by flow cytometry; format: functional, cell-based
Summary of the method: (§3)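 Jurkat cells were exposed to drug in HBSS pH 7.2 (from DMSO stock) for 30 min at 37 °C, then given UVA 2.5 J cm⁻² (365 nm) at several concentrations. After 24 h, cells were stained with Annexin V-FITC plus propidium iodide and analysed by flow cytometry (ex 488 nm; em 525 nm FITC, 560–680 nm PI).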

Jurkat [19] = assay: Induction of necrosis in human JURKAT cell sat 5.0 uM treated 30 mins before 2.5 J/cm'2 UVA irradiation measured after 24 hrs; format: functional; summary of the method: as §3
Jurkat [20] = assay: Induction of apoptosis in human JURKAT cells assessed as reduction in mitochondrial membrane potential at 5 uM treated 30 mins before 2.5 J/cm'2 UVA irradiation measured after 24 hrs by flow cytometry; format: functional, cell-based
Summary of the method: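 Jurkat cells were treated with drug at 5 μM and UVA 2.5 J cm⁻², then sampled at different times after irradiation. Cells were resuspended in HBSS with JC-1 2.5 μM for 10 min at 37 °C, then analysed by flow cytometry. Values are mean ± SEM of three experiments.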

Jurkat [21] = assay: Induction of apoptosis in human JURKAT cells assessed as increase in reactive oxygen species release treated 30 mins before 2.5 J/cm'2 UVA irradiation measured after 24 hrs by hydroethidine staining; format: functional, cell-based
Summary of the method: (§4)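 Jurkat cells were irradiated (UVA 2.5 J cm⁻²) with drug at several concentrations. At 24 h they were resuspended in HBSS with hydroethidine 0.1 μM, DCFDA 2.5 μM or NAO 5.0 μM for 30 min at 37 °C. Flow cytometry used ex 488 nm, em 585 nm (HE) or 530 nm (DCFDA, NAO). Values are means ± SEM, n=3.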

Jurkat [22] = assay: Induction of apoptosis in human JURKAT cells assessed as increase in reactive oxygen species release treated 30 mins before 2.5 J/cm'2 UVA irradiation measured after 24 hrs by DCFDA staining; format: functional, cell-based; summary of the method: as §4
Jurkat [23] = assay: Induction of apoptosis in human JURKAT cells assessed as increase in cardiolipin oxidation treated 30 mins before 2.5 J/cm'2 UVA irradiation measured after 24 hrs by N-nonyl acridine orange staining; format: functional, cell-based; summary of the method: as §4
Jurkat [24] = assay: Induction of apoptosis in human JURKAT cells assessed as decrease in intracellular GSH levels treated 30 mins before 2.5 J/cm'2 UVA irradiation measured after 24 hrs by flow cytometry; format: functional, cell-based
Summary of the method: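 Jurkat cells were irradiated (2.5 J cm⁻²) with drug at several concentrations. At 24 h cells were harvested and incubated with monobromobimane 50 μM for 10 min at 37 °C. GS-mBBr was measured by flow cytometry (ex 354, em 450). Values are mean ± SEM, n=3.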

Jurkat [25] = assay: Induction of apoptosis in human JURKAT cells assessed as lysosomal damage treated 30 mins before 2.5 J/cm'2 UVA irradiation measured after 24 hrs by flow cytometry; format: functional, cell-based
Summary of the method: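 Jurkat cells were irradiated (2.5 J cm⁻²) with drug at several concentrations. At 24 h cells were stained with acridine orange 5 μg/mL for 15 min at 37 °C, washed, and analysed by flow cytometry (ex 488, em 546 nm).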

Jurkat [26] = assay: Induction of apoptosis in human JURKAT cells supernatant assessed as lipid peroxidation treated 30 mins before 2.5 J/cm'2 UVA irradiation measured after 24 hrs by thiobarbituric acid assay; format: functional, cell-based
Summary of the method: (§5)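 Cells were grown 2 days to confluence, then irradiated in HBSS with drug 10 μM at varied UVA doses. At 24 h, the TBA test was run on supernatant and on cell homogenates. Malonaldehyde was quantified against a 1,1,3,3-tetraethoxypropane standard and expressed as nmol TBARS per total protein.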

Jurkat [27] = assay: Induction of apoptosis in human JURKAT cells homogenate assessed as lipid peroxidation treated 30 mins before 2.5 J/cm'2 UVA irradiation measured after 24 hrs by thiobarbituric acid assay; format: functional, cell-based; summary of the method: as §5
Erythrocyte = assay: Induction of protein photodamage of human erythrocyte ghost plasmatic membrane assessed as disappearance of the spectrin subunit bands at 10 uM treated 30 mins before 2.5 J/cm'2 UVA irradiation by electrophoresis; format: cell-based
Summary of the method: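 Erythrocyte ghost membranes (1.0 mg/ml protein) were irradiated with drug at increasing UVA doses.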

Nucleic Acid [28] = assay: Induction of DNA photodamage of salmon testes DNA assessed as DNA intercalation by linear dichroism; format: nucleic-acid assay; settings: Salmonidae
Summary of the method: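 Linear dichroism in a flow cell with salmon testes DNA at 2.27 mM in phosphate buffer, ligand/DNA r = 0, 0.02 and 0.04. Absorbance spectra were recorded alongside.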

Nucleic Acid [29] = assay: Induction of DNA photodamage of salmon testes DNA assessed as DNA intercalation by circular dichroism; format: nucleic-acid assay; settings: Salmonidae
Summary of the method: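 Circular dichroism of salmon testes DNA (2 μM) with ligand at ligand/DNA ratios 0.02 and 0.04 in phosphate buffer. Spectra are the average of 4 scans.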

Jurkat [30] = assay: Induction of apoptosis in human JURKAT cells assessed as caspase 3 activation treated 30 mins before 2.5 J/cm'2 UVA irradiation measured after 24 hrs by colorimetric assay

COc1c2occc2cc2ccc(=O)oc12 [METHOXSALEN]
pIC50 (Jurkat [1]): 5.92
pIC50 (HT-1080 [2]): 5.72
pIC50 [3]: 5.26
pIC50 [4]: 6.05

O=c1ccc2ccc3occc3c2o1 [ANGELICIN]
pIC50 (Jurkat [1]): 6.05
pIC50 [3]: 5.38
pIC50 [4]: 5.82

Cc1cc2c(n1Cc1ccccc1)CCc1ccc(=O)sc1-2
pIC50 (HL-60): 5.40
pIC50 (Jurkat [1]): 5.40
pIC50 (Jurkat [5]): 5.66
pIC50 (HT-1080 [6]): 4.95
pIC50 (HT-1080 [2]): 5.01
pIC50 (LoVo [7]): < 4.70
pIC50 [3]: < 4.70
pIC50 [4]: < 4.70

Cc1cc2c3sc(=O)ccc3ccc2n1C
Activity (Escherichia coli [8]): inactive
Activity (Escherichia coli [9]): Active
Activity (Escherichia coli [10]): Active
Activity (Escherichia coli [11]): inactive
Activity (Escherichia coli [12]): inactive
Activity (Escherichia coli [13]): inactive
pIC50 (Jurkat [1]): 6.30
pIC50 (Jurkat [5]): 6.70
pIC50 (HT-1080 [6]): 6.05
pIC50 (HT-1080 [2]): 6.22
pIC50 [3]: 5.68
pIC50 [4]: 5.80
Activity (LoVo [14]): inactive
Activity (LoVo [15]): inactive
Activity (LoVo [16]): inactive
Activity (LoVo [17]): Active
Activity (Jurkat [18]): Dose-dependent effect
Activity (Jurkat [19]): 2%
Activity (Jurkat [20]): Active
Activity (Jurkat [21]): Active
Activity (Jurkat [22]): Active
Activity (Jurkat [23]): Active
Activity (Jurkat [24]): Dose-dependent effect
Activity (Jurkat [25]): Active
Activity (Jurkat [26]): Active
Activity (Jurkat [27]): Active
Activity (Erythrocyte): Active
Activity (Nucleic Acid [28]): inactive
Activity (Nucleic Acid [29]): inactive
Activity (Jurkat [30]): Active
